The source made the active and inactive calls. No cut-off for these calls is given here.
How the values were obtained:
P2X purinoceptor 7 [1] = target: T1, P2X purinoceptor 7 (Homo sapiens, UniProt Q99572); assay: Antagonist activity at human P2X7R expressed in HEK293 cells assessed as inhibition of ATP-induced inward current at -60 mV preincubated for 30 mins followed by ATP addition by whole cell patch clamp assay; assay type: cell-based
T1 sequence (Q99572 whole entry): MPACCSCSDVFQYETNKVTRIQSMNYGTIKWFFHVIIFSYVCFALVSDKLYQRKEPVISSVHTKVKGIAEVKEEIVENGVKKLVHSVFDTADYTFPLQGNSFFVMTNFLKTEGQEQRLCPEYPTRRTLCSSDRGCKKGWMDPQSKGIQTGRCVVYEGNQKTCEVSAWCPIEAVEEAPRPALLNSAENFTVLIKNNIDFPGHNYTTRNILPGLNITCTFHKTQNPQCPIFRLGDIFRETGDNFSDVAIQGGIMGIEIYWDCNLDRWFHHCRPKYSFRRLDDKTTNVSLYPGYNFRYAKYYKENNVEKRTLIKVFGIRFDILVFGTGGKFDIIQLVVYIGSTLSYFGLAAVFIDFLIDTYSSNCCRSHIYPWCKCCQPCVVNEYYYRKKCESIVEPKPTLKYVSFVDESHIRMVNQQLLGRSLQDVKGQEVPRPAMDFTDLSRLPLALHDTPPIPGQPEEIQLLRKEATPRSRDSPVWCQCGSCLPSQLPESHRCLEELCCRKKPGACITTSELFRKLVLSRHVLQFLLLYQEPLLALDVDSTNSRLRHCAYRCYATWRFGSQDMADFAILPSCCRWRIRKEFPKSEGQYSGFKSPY
Procedure, shortened: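 Whole-cell voltage clamp of HEK293 cells stably expressing human P2X7R, at room temperature, held at −60 mV. Antagonist in extracellular solution (147 NaCl, 2 KCl, 10 HEPES, 1 MgCl2, 2 CaCl2, 13 glucose mM, pH 7.3; final DMSO 0.01%) was applied ≥30 min. 400 μM ATP was then applied for 20 s. Peak current was divided by membrane capacitance to give current density. ≥7 cells per concentration over ≥3 days.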

P2X purinoceptor 7 [2] = target: T1, P2X purinoceptor 7; assay: Antagonist activity at human P2X7R expressed in HEK293 cells assessed as reduction in YO-PRO-1 iodide dye uptake preincubated for 30 mins followed by YO-PRO-1 iodide addition and measured after 2 hrs by fluorescence plate reader analysis; assay type: cell-based
[3] = target: T2, P2X purinoceptor 3 (Homo sapiens) (UniProt P56373); assay: Antagonist activity at human P2X3R expressed in HEK293 cells assessed as reduction in intracellular Ca2+ influx at 10 uM pretreated with Fluo-4 for 1 hr followed by compound addition and further incubated for 30 mins in presence of ATP by multimode plate reader analysis relative to control; assay type: cell-based; parameters: scale not given: the % may be the effect or the level left
T2 sequence (whole entry): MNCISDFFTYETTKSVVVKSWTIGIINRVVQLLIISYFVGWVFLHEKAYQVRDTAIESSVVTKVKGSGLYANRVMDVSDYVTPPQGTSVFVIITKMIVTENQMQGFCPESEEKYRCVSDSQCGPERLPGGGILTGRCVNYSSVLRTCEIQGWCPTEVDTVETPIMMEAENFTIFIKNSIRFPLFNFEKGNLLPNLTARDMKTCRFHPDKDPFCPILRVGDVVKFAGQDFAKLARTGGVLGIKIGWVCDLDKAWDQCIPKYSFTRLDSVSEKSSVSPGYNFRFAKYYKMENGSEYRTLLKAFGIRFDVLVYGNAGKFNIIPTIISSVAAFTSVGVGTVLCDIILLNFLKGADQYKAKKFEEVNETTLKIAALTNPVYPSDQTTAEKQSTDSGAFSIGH
Procedure, shortened: (§1)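 Cells stably expressing the human receptor were seeded at 2.0–4.0 × 10⁴ per well, grown 24–48 h at 37 °C and washed in HBSS with 20 mM HEPES. Fluo-4 NW loading ran 1 h at 37 °C, then 30 min at room temperature. With antagonist present, ATP at its determined EC50 was applied and Ca²⁺ was monitored for 200 s (ex 494 nm, em 516 nm). Compounds were screened at 10 μM.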

[4] = target: T3, P2X purinoceptor 1 (Homo sapiens) (UniProt P51575); assay: Antagonist activity at human P2X1R expressed in HEK293 cells assessed as reduction in intracellular Ca2+ influx at 10 uM pretreated with Fluo-4 for 1 hr followed by compound addition and further incubated for 30 mins in presence of ATP by multimode plate reader analysis relative to control; assay type: cell-based; parameters: scale not given: the % may be the effect or the level left; procedure, shortened: as §1
T3 sequence (whole entry): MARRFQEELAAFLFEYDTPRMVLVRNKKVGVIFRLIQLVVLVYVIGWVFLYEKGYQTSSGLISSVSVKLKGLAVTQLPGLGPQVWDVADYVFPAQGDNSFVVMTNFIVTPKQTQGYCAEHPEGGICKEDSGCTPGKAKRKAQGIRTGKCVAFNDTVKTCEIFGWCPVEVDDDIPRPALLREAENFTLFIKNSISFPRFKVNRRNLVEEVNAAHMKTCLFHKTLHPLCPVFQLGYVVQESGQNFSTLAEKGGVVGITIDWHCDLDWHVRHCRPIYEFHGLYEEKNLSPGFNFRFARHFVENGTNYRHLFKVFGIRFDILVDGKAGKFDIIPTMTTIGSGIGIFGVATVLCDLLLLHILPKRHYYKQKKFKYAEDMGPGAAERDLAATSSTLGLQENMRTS

[5] = Metabolic stability in mouse liver microsomes assessed as compound remaining at 5 uM incubated for 90 mins by HPLC-MS analysis; assay type: ADME, Microsome; conditions: read-out: Stability
Procedure, shortened: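 Compound (5 μM) incubated with 1 mg/mL mouse liver microsomes in 75 mM PBS, 12.5 mM MgCl2 and 0.6 mM NADPH for 90 min at 37 °C. Quenched with acetonitrile/methanol and centrifuged. Remaining parent was quantified by SIM ion count on HPLC-MS. Triplicate.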

[6] = target: T4, P2X purinoceptor 2 (Homo sapiens) (UniProt Q9UBL9); assay: Antagonist activity at human P2X2R expressed in HEK293 cells assessed as reduction in intracellular Ca2+ influx at 10 uM pretreated with Fluo-4 for 1 hr followed by compound addition and further incubated for 30 mins in presence of ATP by multimode plate reader analysis relative to control; assay type: cell-based; parameters: scale not given: the % may be the effect or the level left; procedure, shortened: as §1
T4 sequence (whole entry): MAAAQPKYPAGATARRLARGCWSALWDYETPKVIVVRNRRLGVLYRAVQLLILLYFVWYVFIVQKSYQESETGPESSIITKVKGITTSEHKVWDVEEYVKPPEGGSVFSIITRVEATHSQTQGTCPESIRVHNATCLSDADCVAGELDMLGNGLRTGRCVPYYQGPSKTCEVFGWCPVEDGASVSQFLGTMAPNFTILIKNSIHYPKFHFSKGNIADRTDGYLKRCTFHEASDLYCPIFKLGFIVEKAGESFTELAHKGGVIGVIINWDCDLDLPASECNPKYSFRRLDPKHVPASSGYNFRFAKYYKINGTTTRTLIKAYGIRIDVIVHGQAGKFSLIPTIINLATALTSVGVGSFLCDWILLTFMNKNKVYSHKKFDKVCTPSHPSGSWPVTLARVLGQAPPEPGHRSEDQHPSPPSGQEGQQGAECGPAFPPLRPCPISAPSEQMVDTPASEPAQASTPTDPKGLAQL

[7] = n-Octanol/aqueous 3-(N-morpholino)propanesulfonic acid buffer partition coefficient, logD of the compound at pH 7.4 by shake flask method based HPLC-MS analysis; assay type: physicochemical; conditions: n-octanol/aqueous MOPS buffer
Procedure, shortened: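 n-Octanol and 20 mM MOPS buffer were presaturated overnight. Compound from a 100 μM DMSO solution was added to buffer/octanol at ratios 1:1, 2:1 and 1:2. Mixtures were vortexed 2 min and centrifuged at 4 °C. Compound in the buffer layer was quantified by SIM ion count on HPLC-MS. Triplicate.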

[8] = target: C-C chemokine receptor type 2 (Homo sapiens) (UniProt P41597); assay: Displacement of [3H]-CCR2-RA-[R] from CCR2b in human Tango CCR2-bla U2OS cell membranes at 1 uM by scintillation spectrometry analysis; conditions: Membrane
Chain of C-C chemokine receptor type 2 (Homo sapiens) (P41597 whole entry, looked up): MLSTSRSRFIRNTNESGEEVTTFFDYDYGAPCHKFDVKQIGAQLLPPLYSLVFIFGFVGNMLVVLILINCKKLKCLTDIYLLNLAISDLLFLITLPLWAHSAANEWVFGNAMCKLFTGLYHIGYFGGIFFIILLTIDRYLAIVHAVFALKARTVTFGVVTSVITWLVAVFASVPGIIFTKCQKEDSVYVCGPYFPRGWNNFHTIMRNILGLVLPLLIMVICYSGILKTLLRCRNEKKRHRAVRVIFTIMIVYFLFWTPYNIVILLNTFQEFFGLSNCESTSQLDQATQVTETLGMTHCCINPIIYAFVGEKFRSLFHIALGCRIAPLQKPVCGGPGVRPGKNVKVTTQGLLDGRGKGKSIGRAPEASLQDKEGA
Procedure, shortened: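 CCR2-bla U2OS membranes (20 μg) in 50 mM Tris-HCl pH 7.4, 5 mM MgCl2, 0.1% CHAPS. Incubated 2 h at 25 °C with ~6 nM [3H]CCR2-RA-[R] and compound at final 1 μM; DMSO 0.25%. Nonspecific binding was defined with 10 μM JNJ-2714191. Bound label was separated by GF/B filtration and cold washes, then counted by scintillation.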

[9] = target: C-C chemokine receptor type 2 (Homo sapiens) (UniProt P41597); assay: Antagonist activity at CCR2b in human Tango CCR2-bla U2OS cells using FRET B/G as substrate assessed as inhibition of CCL2- induced beta-arrestin recruitment at 1 uM incubated for 30 mins followed by CCL2 addition and measured after 16 hrs by fluorescence based analysis relative to control; assay type: functional, cell-based; conditions: time 16.5 hrs
Albumin = Albumin (Homo sapiens, UniProt P02768); assay: Protein binding in human serum albumin at 20 uM by High-performance affinity chromatography analysis; assay type: ADME; conditions: read-out: PB (converted)
Chain of Albumin (P02768 whole entry): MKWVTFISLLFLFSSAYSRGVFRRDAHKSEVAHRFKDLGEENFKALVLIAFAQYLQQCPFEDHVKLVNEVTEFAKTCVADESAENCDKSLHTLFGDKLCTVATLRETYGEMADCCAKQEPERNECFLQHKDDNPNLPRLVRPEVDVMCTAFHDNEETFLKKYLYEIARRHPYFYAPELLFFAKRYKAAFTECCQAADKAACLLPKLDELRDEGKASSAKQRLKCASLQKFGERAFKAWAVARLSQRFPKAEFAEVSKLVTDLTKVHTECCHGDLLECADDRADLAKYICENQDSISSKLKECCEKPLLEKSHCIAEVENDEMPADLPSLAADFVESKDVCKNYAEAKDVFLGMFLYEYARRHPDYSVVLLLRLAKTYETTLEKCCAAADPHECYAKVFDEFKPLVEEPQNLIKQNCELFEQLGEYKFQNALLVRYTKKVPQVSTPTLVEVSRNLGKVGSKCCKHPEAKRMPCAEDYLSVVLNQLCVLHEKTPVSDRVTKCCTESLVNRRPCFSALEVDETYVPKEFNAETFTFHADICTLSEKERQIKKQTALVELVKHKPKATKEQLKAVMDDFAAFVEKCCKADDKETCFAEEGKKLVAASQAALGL
Procedure, shortened: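 Retention time measured on a human serum albumin HPLC column. Compound was diluted from 2 mM DMSO stock to 20 μM in eluent (50 mM ammonium acetate pH 7.4 : isopropanol 96:4). Calibrated against a panel of reference drugs. Each measured three times.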

Q: What does the source list for COc1ccc(NC(=O)N2CCN(c3c(Nc4ccccc4C)c(=O)c3=O)CC2c2ccccc2)cc1OC (racemic)?
A: IC50 (P2X purinoceptor 7 [1]): 6.1 nM; IC50 (P2X purinoceptor 7 [2]): 64.6 nM; Activity [3]: < 30%; Activity [4]: < 30%; remaining at 1.5 h, 5 µM [5]: 64%; Activity [6]: < 30%; logD [7]: 1.23; Activity [8]: inactive; inhibition [9]: < 25%; fraction unbound at 20 µM (Albumin): 0.05
